In ChEMBL document CHEMBL1828518, “Arylazolylthioacetanilide. Part 8: Design, synthesis and biological evaluation of novel 2-(2-(2,4-dichlorophenyl)-2H-1,2,4-triazol-3-ylthio)-N-arylacetamides as potent HIV-1 inhibitors” (Eur J Med Chem, 2011):
Activity calls are given as the source filed them. No cut-off for these calls is given here.

Experiments:
[1] = tested on: Human immunodeficiency virus 1; assay: Antiviral activity against HIV-1 3B infected in human MT4 cells assessed as inhibition of virus-induced syncytium formation after 5 days by MTT assay; type: functional, organism-based; conditions: Human immunodeficiency virus 1, 3B, MT4, 120 h
Outline: (§1)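 MT-4 cells (exponentially growing, spun 5 min at 1000 rpm, resuspended at 6 × 10⁵ cells/mL) infected with HIV-1 IIIB or HIV-2 ROD at 100–300 CCID50. Compounds added at infection in triplicate wells as serial fivefold dilutions, with untreated infected and mock-infected controls. Viability read by MTT at 540 and 690 nm after 5 days, from the median OD of three wells.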

[2] = tested on: Human immunodeficiency virus 2; assay: Antiviral activity against HIV-2 ROD infected in human MT4 cells assessed as inhibition of virus-induced syncytium formation after 5 days by MTT assay; type: functional, organism-based; conditions: Human immunodeficiency virus 2, ISOLATE ROD, MT4, 120 h; outline: as §1
[3] = Cytotoxicity against human MT4 cells assessed as cell viability after 5 days by MTT assay; type: cell-based
Outline: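 MT-4 cells at 6 × 10⁵ cells/mL, mock-infected with culture medium and run in parallel with the antiviral plates. Test compounds given as serial fivefold dilutions in triplicate wells. After 5 days viability read by MTT reduction to formazan at 540 and 690 nm, using the median OD of three wells.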

[4] = Selectivity index, ratio of CC50 for human MT4 cells to EC50 for HIV-1 3B infected in human MT4 cells; type: toxicity, cell-based; conditions: uninfected and infected with HIV-1 3B, read-out: Ratio CC50/EC50
Outline: (§2)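 Selectivity index calculated as CC50 divided by EC50. Both values come from MTT readings taken 5 days after infection, on mock-infected and virus-infected MT-4 cells run in parallel.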

[5] = Selectivity index, ratio of CC50 for human MT4 cells to EC50 for HIV-2 ROD infected in human MT4 cells; type: toxicity, cell-based; conditions: uninfected and infected with HIV-2 ROD, read-out: Ratio CC50/EC50; outline: as §2
[6] = tested on: Human immunodeficiency virus 1; assay: Antiviral activity against HIV-1 3B harboring RT Y181C mutant infected in human MT4 cells assessed as inhibition of virus-induced syncytium formation after 5 days by MTT assay; type: functional, organism-based
Outline: (§3)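 Exponentially growing MT-4 cells, pelleted and resuspended at 6 × 10⁵ cells/mL, were infected with virus stock at 100-300 CCID50. Test compounds were added at infection as serial fivefold dilutions, in triplicate wells. After 5 days, viability was read by MTT reduction at 540 and 690 nm using the median OD of three wells.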

[7] = tested on: Human immunodeficiency virus 1; assay: Antiviral activity against HIV-1 3B harboring RT Y188L mutant infected in human MT4 cells assessed as inhibition of virus-induced syncytium formation after 5 days by MTT assay; type: functional, organism-based; outline: as §3
[8] = tested on: Human immunodeficiency virus 1; assay: Antiviral activity against HIV-1 3B harboring RT F227L and V106A mutant infected in human MT4 cells assessed as inhibition of virus-induced syncytium formation after 5 days by MTT assay; type: functional, organism-based; outline: as §3
[9] = tested on: Human immunodeficiency virus 1; assay: Antiviral activity against HIV-1 3B harboring RT K103N and Y181C mutant infected in human MT4 cells assessed as inhibition of virus-induced syncytium formation after 5 days by MTT assay; type: functional, organism-based; outline: as §3
[10] = tested on: Human immunodeficiency virus 1; assay: Ratio of EC50 for HIV-1 3B harboring RT K103N mutant infected in human MT4 cells to EC50 for wild type HIV-1 3B infected in human MT4 cells; type: functional
Outline: (§4)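 Fold resistance is the EC50 against the drug-resistant strain divided by the EC50 against wild-type HIV-1 IIIB. Both values come from the same MT-4 assay: 5-day infection, MTT viability read-out, and serial fivefold compound dilutions in triplicate wells.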

[11] = tested on: Human immunodeficiency virus 1; assay: Ratio of EC50 for HIV-1 3B harboring RT E138K mutant infected in human MT4 cells to EC50 for wild type HIV-1 3B infected in human MT4 cells; type: functional; outline: as §4
[12] = tested on: Human immunodeficiency virus 1; assay: Ratio of EC50 for HIV-1 3B harboring RT L100I mutant infected in human MT4 cells to EC50 for wild type HIV-1 3B infected in human MT4 cells; type: functional; outline: as §4
[13] = tested on: Human immunodeficiency virus 1; assay: Antiviral activity against HIV-1 3B harboring RT E138K mutant infected in human MT4 cells assessed as inhibition of virus-induced syncytium formation after 5 days by MTT assay; type: functional, organism-based; conditions: Human immunodeficiency virus 1, 3B, MT4, 120 h; outline: as §3
[14] = tested on: Human immunodeficiency virus 1; assay: Antiviral activity against HIV-1 3B harboring RT K103N mutant infected in human MT4 cells assessed as inhibition of virus-induced syncytium formation after 5 days by MTT assay; type: functional, organism-based; conditions: Human immunodeficiency virus 1, 3B, MT4, 120 h; outline: as §3
[15] = tested on: Human immunodeficiency virus 1; assay: Antiviral activity against HIV-1 3B harboring RT L100I mutant infected in human MT4 cells assessed as inhibition of virus-induced syncytium formation after 5 days by MTT assay; type: functional, organism-based; conditions: Human immunodeficiency virus 1, 3B, MT4, 120 h; outline: as §3
[16] = molecular target: Human immunodeficiency virus type 1 reverse transcriptase (Human immunodeficiency virus 1, UniProt Q72547); assay: Inhibition of HIV-1 reverse transcriptase assessed as inhibition of biotin-dUTP incorporation […] by colorimetry
Outline: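 Purified recombinant HIV-1 RT with a […] template primer. Read-out is colorimetric detection of biotin-dUTP incorporated into the homopolymer template primer, with nucleotides linked to the microtiter plate.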

Row | Compound | EC50 [1] [µM] | EC50 [2] [µM] | CC50 at 120 h [3] [µM] | selectivity ratio [4] | selectivity ratio [5] | inhibition [6] | inhibition [7] | inhibition [8] | inhibition [9] | Ratio EC50 [10] | Ratio EC50 [11] | Ratio EC50 [12] | EC50 [13] [µM] | EC50 [14] [µM] | EC50 [15] [µM] | IC50 [16] [µM] | EC50 ([9]; Human immunodeficiency virus 1, 3B, MT4, 120 h) [µM]
1 | O=C(CSc1ncnn1-c1ccc(Cl)cc1Cl)Nc1ccc(Cl)cc1Br | > 189 | > 189 | 189 | < 1 | < 1 |  |  |  |  |  |  |  |  |  |  |  | 
2 | Cc1cn([C@H]2C[C@H](N=[N+]=[N-])[C@@H](CO)O2)c(=O)[nH]c1=O [ZIDOVUDINE] | 0.0076 | 0.0033 | > 88.3 | > 11600 | > 28300 | inactive | inactive | inactive | inactive | 0.71 | 1.4 | 0.32 | 0.02 | 0.011 | 0.0049 |  | 
3 | Cc1ccccc1NC(=O)CSc1ncnn1-c1ccc(Cl)cc1Cl | 32.4 | > 106 | 106 | 3 | < 1 |  |  |  |  |  |  |  |  |  |  |  | 
4 | CC(C)Nc1cccnc1N1CCN(C(=O)c2cc3cc(NS(C)(=O)=O)ccc3[nH]2)CC1.CS(=O)(=O)O [DELAVIRDINE MESYLATE] |  |  |  |  |  | inactive | inactive | inactive | inactive | 52.8 | 1.9 | 68.3 | 0.06 | 1.72 | 2.23 |  | 
5 | CC(=O)c1ccc(NC(=O)CSc2ncnn2-c2ccc(Cl)cc2Cl)c(Br)c1 | > 114 | > 114 | 114 | < 1 | < 1 |  |  |  |  |  |  |  |  |  |  |  | 
6 | O=C(CSc1ncnn1-c1ccc(Cl)cc1Cl)Nc1ccccc1[N+](=O)[O-] | 2.78 | > 187 | 187 | 67 | < 1 | inactive | inactive | inactive | inactive | 1.8 | 2.3 | 2.1 | 9.45 | 7.42 | 8.51 | > 471 | 
7 | Cc1cc(C#N)cc(C)c1Oc1nc(Nc2ccc(C#N)cc2)nc(N)c1Br [ETRAVIRINE] |  |  |  |  |  | inactive | inactive | inactive | inactive | 0.62 | 2.6 | 1.54 | 0.008 | 0.00184 | 0.0046 |  | 
8 | Cc1ccnc2c1NC(=O)c1cccnc1N2C1CC1 [NEVIRAPINE] | 0.19 | > 15 | > 15 |  |  | inactive | inactive | inactive | inactive |  |  |  | 0.18 | 7.25 | 1.92 |  | 
9 | Cc1ccc(NC(=O)CSc2ncnn2-c2ccc(Cl)cc2Cl)c(Br)c1 | > 184 | > 184 | > 184 |  |  |  |  |  |  |  |  |  |  |  |  |  | 
10 | COC(=O)c1ccc(NC(=O)CSc2ncnn2-c2ccc(Cl)cc2Cl)c(Br)c1 | 4.13 | > 59.3 | 59.3 | 14 | < 1 | inactive | inactive | inactive | inactive | 2.2 | >=4.3 | 2 | ≥ 15.2 | 7.73 | 6.95 | 385 | 
11 | Nc1ccn([C@H]2CC[C@@H](CO)O2)c(=O)n1 [ZALCITABINE] | 0.75 | 0.88 | > 94 | > 127 | > 108 |  |  |  |  |  |  |  |  |  |  |  | 
12 | CCOC(=O)c1ccc(NC(=O)CSc2ncnn2-c2ccc(Cl)cc2Cl)cc1 | > 22.8 | > 22.8 | 22.8 | < 1 | < 1 |  |  |  |  |  |  |  |  |  |  |  | 
13 | O=C1Nc2ccc(Cl)cc2[C@@](C#CC2CC2)(C(F)(F)F)O1 [EFAVIRENZ] |  |  |  |  |  | inactive | inactive | inactive | inactive |  |  |  | 0.0055 | 0.108 | 0.054 |  | 
14 | O=C(CSc1ncnn1-c1ccc(Cl)cc1Cl)Nc1ccccc1F | > 38.4 | > 38.4 | 38.4 | < 1 | < 1 |  |  |  |  |  |  |  |  |  |  |  | 
15 | Cc1ccc(NC(=O)CSc2ncnn2-c2ccc(Cl)cc2Cl)c([N+](=O)[O-])c1 | > 285 | > 285 | > 285 |  |  |  |  |  |  |  |  |  |  |  |  |  | 
16 | COC(=O)c1ccc(NC(=O)CSc2ncnn2-c2ccc(Cl)cc2Cl)cc1 | > 26.3 | > 26.3 | 26.3 | < 1 | < 1 |  |  |  |  |  |  |  |  |  |  |  | 
17 | O=c1[nH]cnc2c1ncn2[C@H]1CC[C@@H](CO)O1 [DIDANOSINE] | 8.86 | 16 | > 211 | > 24 | > 13 |  |  |  |  |  |  |  |  |  |  |  | 
18 | O=C(CSc1ncnn1-c1ccc(Cl)cc1Cl)Nc1cccnc1Cl | 4.99 | > 98.5 | 98.5 | 20 | < 1 | inactive | inactive | inactive | inactive | 2.8 | 4.3 | 4.4 | 6.79 | 10.5 | 15.4 |  | 
19 | NS(=O)(=O)c1ccc(NC(=O)CSc2nnc(Br)n2-c2ccc(C3CC3)c3ccccc23)c(Cl)c1 |  |  |  |  |  |  |  |  |  |  |  |  |  |  |  |  | 0.23
20 | CCOC(=O)c1ccc(NC(=O)CSc2ncnn2-c2ccc(Cl)cc2Cl)c(Br)c1 | 4.68 | > 33.1 | 33.1 | 7 | < 1 | inactive | inactive | inactive | inactive | 1.6 | >6.7 | 1.9 | > 38.7 | 9.54 | 10.8 | 297 | 
21 | O=C(CSc1ncnn1-c1ccc(Cl)cc1Cl)Nc1ccc(Cl)cc1Cl | 34.4 | > 172 | 172 | 5 | < 1 |  |  |  |  |  |  |  |  |  |  |  | 
22 | O=C(CSc1ncnn1-c1ccc(Cl)cc1Cl)Nc1ccccc1Cl | 6.21 | > 29.1 | 29.1 | 5 | < 1 | inactive | inactive | inactive | inactive | 2.8 | 3.6 | 3.7 | 20.9 | 16.1 | 21.4 |  | 
23 | O=C(CSc1ncnn1-c1ccc(Cl)cc1Cl)Nc1ccccc1Br | 4.85 | > 95.1 | 95.1 | 20 | < 1 | inactive | inactive | inactive | inactive | 1.9 | 6.6 | 6 | 28.2 | 8.36 | 25.7 |  | 
